{"source": "ChEMBL document CHEMBL5550082", "about": "“Discovery of pyrazolo[3,4-d]pyrimidines as novel mitogen-activated protein kinase kinase 3 (MKK3) inhibitors” (Bioorg Med Chem, 2024)", "note": "Calls of active or inactive are those of the source. No cut-off for these calls is given here.", "data": [{"tested_on": "not listed separately", "test": "Aqueous solubility of compound", "type": "physicochemical", "conditions": "water (aqueous)", "units": {"solubility": "µg/mL"}, "values": [{"molecule": "CC(C)n1nc(-c2cc3cc(O)ccc3[nH]2)c2c(N)ncnc21", "solubility": 6}]}, {"molecular_target": "T1, Dual specificity mitogen-activated protein kinase kinase 3 (Homo sapiens, UniProt P46734)", "T1 sequence (P46734 whole entry)": "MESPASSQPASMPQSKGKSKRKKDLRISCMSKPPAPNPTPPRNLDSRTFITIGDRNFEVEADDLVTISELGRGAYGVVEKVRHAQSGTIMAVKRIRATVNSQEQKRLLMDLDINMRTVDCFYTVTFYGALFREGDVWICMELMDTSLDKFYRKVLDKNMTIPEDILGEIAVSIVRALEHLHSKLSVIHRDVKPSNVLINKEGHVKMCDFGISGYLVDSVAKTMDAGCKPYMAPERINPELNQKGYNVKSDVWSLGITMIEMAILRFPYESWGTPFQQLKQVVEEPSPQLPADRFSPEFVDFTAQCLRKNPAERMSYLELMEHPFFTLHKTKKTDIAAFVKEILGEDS", "test": "Displacement of tracer K-9 from C-terminal NanoLuc fused full-length MKK3 (unknown origin) transfected in HEK293T cells by BRET assay", "type": "cell-based", "conditions": "not given", "method_in_brief": "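HEK293T cells in DMEM with 10 % FBS were transiently transfected with full-length wild-type MKK3 carrying a C-terminal NanoLuc fusion and cultured 48 h at 37 °C. The cells were then resuspended in Opti-MEM at 2×10^5 cells/mL. Tracer K-9 was added at 1.0 μM final with compound dilutions (2 % DMSO final) for 2 h. After NanoLuc substrate plus extracellular inhibitor, emissions at 460 and 610 nm were read as mBRET, normalized, and fitted to give IC50.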", "units": {"IC50": "µM"}, "values": [{"molecule": "CC(C)(C)n1nc(-c2cc(F)c(O)c(F)c2)c2c(N)ncnc21", "IC50": 145}]}, {"tested_on": "not listed separately", "test": "Inhibition of N-terminal GST-tagged recombinant human MKK3 […]/T193E mutant expressed in baculovirus infected Sf9 insect cells using STK-3-biotin as substrate at 5 uM preincubated for 30 mins followed by substrate/ATP addition measured after 90 mins by TR-FRET assay relative to control", "conditions": "time 120.0 min", "method_in_brief": "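GST-tagged MKK3 S189E/T193E (MKK3E), glutathione-purified from baculovirus-infected Sf9 cells, was used at 100 nM. It was preincubated 30 min at room temperature with compound, then 1 µM ATP and 1 µM STK-3-biotin peptide were added and reacted at least 90 min at 30 °C. Reactions were stopped with Eu-antibody and streptavidin-XL665, and HTRF was read as the 665/620 nm ratio.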", "values": [{"molecule": "CC(C)(C)n1nc(-c2ccc3ncccc3c2)c2c(N)ncnc21", "inhibition": "28.2%"}, {"molecule": "CC(C)(C)n1nc(-c2cccc3cnccc23)c2c(N)ncnc21", "inhibition": "12.4%"}, {"molecule": "CC(C)(C)n1nc(-c2cc(F)c(O)c(F)c2)c2c(N)ncnc21", "inhibition": "44.9%"}, {"molecule": "CC(C)(C)n1nc(-c2cccc(C#N)c2)c2c(N)ncnc21", "inhibition": "inactive"}, {"molecule": "CC(C)(C)n1nc(-c2ccc(F)c(Cl)c2)c2c(N)ncnc21", "inhibition": "39.3%"}, {"molecule": "CC(C)(C)n1nc(-c2cccc3cn[nH]c23)c2c(N)ncnc21", "inhibition": "inactive"}, {"molecule": "CC(C)(C)n1nc(-c2ccc(F)c(C(=O)NCCO)c2)c2c(N)ncnc21", "inhibition": "5.2%"}, {"molecule": "CC(C)(C)n1nc(-c2cccc(Cl)c2F)c2c(N)ncnc21", "inhibition": "35.2%"}, {"molecule": "CC(C)(C)n1nc(-c2ccccc2F)c2c(N)ncnc21", "inhibition": "37.4%"}, {"molecule": "CC(C)(C)n1nc(-c2ccc(N)c3ccccc23)c2c(N)ncnc21", "inhibition": "54.8%"}, {"molecule": "CC(C)(C)n1nc(-c2cccc(Cl)c2)c2c(N)ncnc21", "inhibition": "19.8%"}, {"molecule": "CC(C)(C)n1nc(-c2cc(Cl)cc(Cl)c2)c2c(N)ncnc21", "inhibition": "23.4%"}, {"molecule": "CC(C)(C)n1nc(-c2ccccc2)c2c(N)ncnc21", "inhibition": "34.8%"}, {"molecule": "CC(C)(C)n1nc(-c2ccc(S(=O)(=O)NC3CC3)cc2)c2c(N)ncnc21", "inhibition": "12.6%"}, {"molecule": "CC(C)(C)n1nc(-c2ccc3[nH]ccc3c2)c2c(N)ncnc21", "inhibition": "58.2%"}, {"molecule": "CC(C)NC(=O)c1ccc(-c2nn(C(C)(C)C)c3ncnc(N)c23)cc1", "inhibition": "26.4%"}, {"molecule": "CC(C)(C)n1nc(-c2cccc(C(=O)NC3CC3)c2)c2c(N)ncnc21", "inhibition": "7.1%"}, {"molecule": "CC(C)(C)n1nc(-c2ccc(F)c(C#N)c2)c2c(N)ncnc21", "inhibition": "35.6%"}, {"molecule": "CC(C)(C)n1nc(-c2ccnc3ccccc23)c2c(N)ncnc21", "inhibition": "3.4%"}]}, {"molecular_target": "Death-associated protein kinase 3 (Homo sapiens) (UniProt O43293)", "sequence (O43293 whole entry, looked up)": "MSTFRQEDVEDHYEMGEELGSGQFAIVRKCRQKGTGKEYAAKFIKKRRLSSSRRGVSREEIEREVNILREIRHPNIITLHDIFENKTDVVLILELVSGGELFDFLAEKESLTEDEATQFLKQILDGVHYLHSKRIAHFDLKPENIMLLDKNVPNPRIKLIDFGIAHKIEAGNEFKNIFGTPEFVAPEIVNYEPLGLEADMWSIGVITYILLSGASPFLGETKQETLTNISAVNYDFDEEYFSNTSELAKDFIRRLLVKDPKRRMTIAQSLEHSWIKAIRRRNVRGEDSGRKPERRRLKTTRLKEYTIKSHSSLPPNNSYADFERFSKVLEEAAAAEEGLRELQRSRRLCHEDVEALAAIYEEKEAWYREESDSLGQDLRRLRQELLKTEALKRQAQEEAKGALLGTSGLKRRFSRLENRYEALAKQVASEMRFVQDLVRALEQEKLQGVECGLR", "test": "Displacement of Eu-Streptavidin from human DAPK3 by TR-FRET assay", "conditions": "not given", "method_in_brief": "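Human DAPK3, biotinylated in vivo during expression, tested in a TR-FRET assay measuring competitive displacement of a generic ATP-competitive fluorescent tracer. Compound tested at a single concentration of 1 µM. Displacement is relative to vehicle: DMSO sets 0 % and a reference inhibitor specific to the kinase sets 100 %.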", "values": [{"molecule": "CC(C)(C)n1nc(-c2cc(F)c(O)c(F)c2)c2c(N)ncnc21", "Activity": "> 80%"}, {"molecule": "CC(C)n1nc(-c2cc3cc(O)ccc3[nH]2)c2c(N)ncnc21", "Activity": "Active"}]}]}
